Experimental data reported in PubChem BioAssay.
Active and inactive are the calls of the source.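 The calls were made as follows, unless noted: active = viability at or below 30% in both replicate assays; inconclusive = viability at or below 30% in just one of the two assays; inactive = the rest.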

Tests used:
[1] = SK-BR-3 cell growth inhibitors, pilot screen, 24 h, human (AID 572;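 active = viability at or below 10% of carrier control in both of two separate runs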;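 also: compound exposure lasted between 18 and 24 h rather than exactly 24 h; 100% = carrier-treated control wells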); conditions: SK-BR-3 viability, CellTiter-Glo luminescence, at 10 µM, stronger effect = lower value
[2] = HUVEC growth inhibition – cell-based, human, primary screen (AID 575); conditions: HUVEC proliferation, CellTiter-Glo luminescence, 72 h; at 10 µM; stronger effect = lower value;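 also: 100% = median of untreated cell wells with 0.1% DMSO on each plate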
In short: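 Test system – primary HUVEC, no more than 12 passages · Dosing – one dose, 10 µM final, 0.1% DMSO · Times – 72 h treatment at 37 °C · Measured by – ATP-based CellTiter-Glo luminescent read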

[3] = growth inhibitors of H69AR lung tumor, primary screen, human, duplicate replicates (AID 580;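 active = viability at or under a set limit in both replicates, limit being median viability minus 3 SD, cut at about 48% in these data, passing the limit was not always enough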;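 also: 100% = mean luminescence of untreated wells and 0% = no signal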); conditions: H69AR lung tumor cells viability, ATP luminescence, 72 h; at 10 µM; stronger effect = lower value
[4] = reversal of MRP1-mediated doxorubicin resistance, pilot screen, H69AR cells, doxorubicin co-treatment (AID 601;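 active = viability loss from added drug above about 55%, and viability with drug at most 40%, in both replicates, limit read from the data, passing the limit was not always enough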); conditions: CellTiter-Glo, 72 h, at 10 µM; for differential viability (reversal): stronger effect = higher value
[5] = 384-well plate pilot, post-Golgi transport modulator project, inhibition of yeast transport mutant growth (AID 636; in the data active = inhibition above about 31%); conditions: absorbance 615 nm, about 18 h, stronger effect = higher value
[6] = growth suppression of yeast trafficking mutant, preliminary HTS, modulators of trafficking downstream of Golgi apparatus project, 1536-format plate, OD 615 nm (AID 637; in the data active = inhibition above about 30%); conditions: yeast transport mutant growth, absorbance 615 nm, 18 h; stronger effect = higher value
[7] = H69AR cells + 2 uM doxorubicin, measured here: viability with 2 uM doxorubicin, stronger effect = lower value
[8] = H69AR cells, compound alone cytotoxicity

| Compound | viability [1] | viability [2] | viability [3] | differential viability (reversal) ([4]; H69AR cells + 2 uM doxorubicin) | viability [4, 7] [%] | viability [4, 8] [%] | inhibition [5] | inhibition [6] |
| --- | --- | --- | --- | --- | --- | --- | --- | --- |
| CCOc1ccc2[nH]c(O)c(NC(C)=O)c2c1 | 95% (inactive) | 100% (inactive) | 94.8% (inactive) | 0.61% (inactive) | 94.1 | 94.8 | -4.86% (inactive) | 0.91% (inactive) |
| Cc1noc(C)c1C(=O)N1CCN(C(=O)c2sc3cc(Cl)ccc3c2Cl)CC1 | 103% (inactive) | 106% (inactive) | 89% (inactive) | 8.48% (inactive) | 80.5 | 89 | -5.14% (inactive) | -1.64% (inactive) |
| Cc1cc(-c2ccccc2)nnc1NCCN1CCOCC1 | 98% (inactive) | 85.7% (inactive) | 89.7% (inactive) | -2.49% (inactive) | 92.1 | 89.7 | 1.69% (inactive) | -3.17% (inactive) |
| CC(=O)OCC(=O)[C@H]1CC[C@H]2[C@@H]3CC=C4C[C@@H](O)CC[C@]4(C)[C@H]3CC[C@]12C | 87% (inactive) | 44.3% (inactive) | 96.8% (inactive) | 4.54% (inactive) | 92.3 | 96.8 | -0.65% (inactive) | 44.5% (active) |
| CCN(CC)c1nc(N(CC)CC)[nH]c(=O)n1 | 112% (inactive) | 110% (inactive) | 94.7% (inactive) | 2.19% (inactive) | 92.6 | 94.7 | -4.94% (inactive) | 6.72% (inactive) |
| O=C(c1ccccc1)c1ccc(N2CCNCC2)cc1 | 129% (inactive) | 96.4% (inactive) | 84.5% (inactive) | -5.36% (inactive) | 89.9 | 84.5 | -2.05% (inactive) | 6.91% (inactive) |
| CCN(CC(=O)Nc1ccc2c(c1)CCC2)Cc1nc2ccccc2c(=O)[nH]1 | 77% (inactive) | 81.8% (inactive) | 71.5% (inactive) | -13.7% (inactive) | 85.2 | 71.5 | -2.6% (inactive) | 4.73% (inactive) |
| CC1CCCC(C)N1CCNC(=O)C1CCN(S(=O)(=O)N2CCCCC2)CC1 (stereo unspecified) | 93% (inactive) | 110% (inactive) | 104% (inactive) | 13.1% (inactive) | 90.7 | 104 | -1.2% (inactive) | -2.55% (inactive) |
| O=C(NCC12CC3CC(C1)CC(CNC(=O)N1CCCC1)(C3)C2)N1CCCC1 | 78% (inactive) | 90.1% (inactive) | 84.8% (inactive) | -4.64% (inactive) | 89.5 | 84.8 | -10.3% (inactive) | 1.77% (inactive) |
| CC(=O)Nc1c(O)n(C)c2ccccc12 | 65% (inactive) | 103% (inactive) | 96.3% (inactive) | -14.5% (inactive) | 111 | 96.3 | -5.75% (inactive) | 4.55% (inactive) |
| Cc1ccc(Cn2nnnc2CN2CCC(O)(c3ccccc3F)CC2)cc1 | 62% (inactive) | 92.6% (inactive) | 83.1% (inactive) | -2.32% (inactive) | 85.4 | 83.1 | -8.36% (inactive) | -0.65% (inactive) |
| Cc1c(Cl)cccc1Nc1ccccc1C(=O)O | 108% (inactive) | 56.7% (inactive) | 111% (inactive) | 9% (inactive) | 102 | 111 | -1.17% (inactive) | 5.33% (inactive) |
| Cn1nc(CC(=O)Nc2ccc(N3CCN(C(=O)OC(C)(C)C)CC3)cc2)c2ccccc2c1=O | 84% (inactive) | 9.25% (active) | 1.72% (active) | -3.22% (inactive) | 4.94 | 1.72 | -1.82% (inactive) | -4.26% (inactive) |
| CCOC(=O)c1c(-c2ccc(C)o2)csc1NC(=O)CN1CCN(CC)CC1 | 87% (inactive) | 88.6% (inactive) | 80.2% (inactive) | -6.44% (inactive) | 86.7 | 80.2 | -7.53% (inactive) | 4.18% (inactive) |
| COc1ccccc1-c1nc2n(n1)C(c1ccc(Cl)cc1)C(C(N)=O)=C(C)N2 (stereo unspecified) | 126% (inactive) | 89.8% (inactive) | 83.5% (inactive) | -4.36% (inactive) | 87.9 | 83.5 | -0.91% (inactive) | -3.61% (inactive) |
| Cc1ccccc1-n1nc(C)c2cc(C(=O)NCc3cccnc3)sc21 | 126% (inactive) | 74.1% (inactive) | 70.3% (inactive) | 10.8% (inactive) | 59.4 | 70.3 | -1.95% (inactive) | 9.51% (inactive) |
| Cc1cc(NC(=O)Cc2c(F)cccc2Cl)no1 | 102% (inactive) | 95.5% (inactive) | 96% (inactive) | 6.76% (inactive) | 89.2 | 96 | -7.26% (inactive) | 3.64% (inactive) |
| CCOC(=O)C1CCCN(C(=O)Cc2ccc(OC)c(OC)c2)C1 (stereo unspecified) | 81% (inactive) | 99.5% (inactive) | 94.5% (inactive) | 2.69% (inactive) | 91.8 | 94.5 | -6.85% (inactive) | 1.09% (inactive) |
| OC1C=CSc2nc3ccccc3n21 (stereo unspecified) | 83.5% (inactive) | 79% (inactive) | 66.8% (inactive) | -8.25% (inactive) | 75 | 66.8 | -5.68% (inactive) | 1.8% (inactive) |
| O=C(Cc1nc2ccccc2s1)c1ccc(O)cc1O | 100% (inactive) | 87.3% (inactive) | 90.8% (inactive) | 4.72% (inactive) | 86 | 90.8 | -4.53% (inactive) | -0.18% (inactive) |
| Cc1cc(C)nc(SCCS(=O)Cc2ccc(Cl)cc2)n1 (stereo unspecified) | 102% (inactive) | 99.4% (inactive) | 96.2% (inactive) | 4.69% (inactive) | 91.5 | 96.2 | -2.34% (inactive) | -3.11% (inactive) |
| CN(C)CCOC(=O)C(c1ccccc1)C1(O)CCCC1 (stereo unspecified) | 127% (inactive) | 92.9% (inactive) | 102% (inactive) | 4.65% (inactive) | 97 | 102 | -1.43% (inactive) | 2.33% (inactive) |
| O=C(NCCCN1CCOCC1)c1cc(-c2ccc(Cl)cc2)on1 | 88% (inactive) | 103% (inactive) | 94.1% (inactive) | 15.9% (inactive) | 78.2 | 94.1 | -6.8% (inactive) | 0.55% (inactive) |
| Brc1ccc2[nH]c3nc(SCCN4CCOCC4)nnc3c2c1 | 100% (inactive) | 89.8% (inactive) | 87% (inactive) | 10.9% (inactive) | 76.2 | 87 | 2.21% (inactive) | 11.6% (inactive) |
| c1ccc2oc(SCc3cn4ccccc4n3)nc2c1 | 91% (inactive) | 93.3% (inactive) | 95% (inactive) | 9.37% (inactive) | 85.6 | 95 | -1.43% (inactive) | -1.48% (inactive) |
| CCC1(C(=O)OC)NC(c2cccc(F)c2)C2C(=O)N(C)C(=O)C21 (stereo unspecified) | 91% (inactive) | 96.1% (inactive) | 88.3% (inactive) | -1.59% (inactive) | 89.8 | 88.3 | -6.08% (inactive) | 0.73% (inactive) |
| COc1ccccc1N1CCN(C(=O)CN(Cc2ccc(Cl)cc2)S(C)(=O)=O)CC1 | 91% (inactive) | 88.7% (inactive) | 99.8% (inactive) | 4.09% (inactive) | 95.7 | 99.8 | -5.45% (inactive) | -0.49% (inactive) |
